Bioassay records deposited in PubChem by several laboratories.
The list is not random: actives were taken first. Their share in the collection is about 1.3%.
LYP inh 2 = blocks human PTPN22 phosphatase activity; recombinant LYP catalytic domain, DiFMUP fluorescence; AID 640; inhibition, % at 2 µM; 0.21% of 96,000 active;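 active means inhibition at 2 µM at or above a set limit, the screen mean plus 3 SD, cut at about 24% in these data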;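 further: 0% = DMSO with enzyme and 100% = enzyme fully blocked by orthovanadate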
LYP act = activators of human LYP (PTPN22) phosphatase; Q9Y2R2; activation, % at 2 µM; AID 697; 0.11% of 96,000 active; recombinant LYP, DiFMUP fluorescence; 0 = plate median, 100 = signal doubled;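 active means activation at 2 µM above a set limit, the mean plus 5 SD, cut at about 37% in these data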
EphB4 antag = blocks human EphB4 binding to ephrin-B2; P54760; EphB4 LBD / TNYL-RAW-Alexa532 peptide, fluorescence polarization; inhibition, % at 7 µM; 0.15% of 97,000 active; AID 720;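 active means inhibition above the screen-wide mean inhibition plus 3 SD, cut at about 15% in these data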;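 further: 0% = DMSO wells and 100% = excess unlabeled TNYL-RAW peptide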
HIV Rev-RRE inh = disrupts HIV-1 Rev binding to RRE RNA | P05866 | Rev peptide-RRE RNA binding, FRET | inhibition, % at 8 µM | 0.79% of 97,000 active;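 active means inhibition above the screen-wide mean plus 3 SD, cut at about 35% in these data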;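 further: 0% = median DMSO wells and 100% = median Neomycin B control wells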
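Test system – labelled RRE RNA duplex and labelled Rev peptide · Reagent – labelled Rev peptide · Doses – one concentration, 8 µM nominal · Incubation – 5 + 15 min at 25 °C · Signal – FRET fluorescence readout · Read-out basis – % inhibition of FRET ratio versus controls · Control set – DMSO wells as 0% and neomycin B wells as 100% inhibition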
LYP act confirm = LYP (PTPN22) phosphatase activation confirmation | 100 tested, under 10 active | Recombinant LYP, DIFMUP fluorescence; zero set by plate's median compound well | shares compounds with LYP act | AID 1031 | activation, % at 2 µM; call rule not given here
Starred values were filed as active, the others as inactive; [ ] = another dose, or the depositor's remark.

SMILES	LYP inh 2	LYP act	EphB4 antag	HIV Rev-RRE inh	others
Cc1ccnc(-n2c(-c3ccco3)nc3ccccc3c2=O)c1	8	-4	1	6
O=C1NC(=O)N(Cc2ccccc2Cl)C(=O)/C1=C/N1CCOCC1	-43	43*	-3	16	LYP act confirm=4
CC1CCCC(C2(O)C(=O)Nc3ccccc32)C1=O (stereo unspecified)	9	-10	6	9
CC1CCCCN1CC(=O)c1ccc2cc[nH]c2c1 (stereo unspecified)	-8	7	-6	8
CC1C(c2cccs2)=[N+]([O-])C(C)(C(=O)c2ccc(F)cc2)N1O (stereo unspecified)	-4	10	7	5
C=CCNC(=O)c1c(N)n(Cc2ccco2)c2nc3ccccc3nc12	7	-4	-3	50*
CCOC(=O)c1c(N)n(CCN2CCCCC2)c2nc3ccccc3nc12	-5	3	5	38*
Cc1cccc(N=Cc2c(O)n(-c3ccccc3C)c(=O)[nH]c2=O)c1	-2	3	2	14
CC/C(=C\C=C\[C@@H]1C=C[C@@H]2CCC[C@H]2[C@@H]1C(=O)c1ccc[nH]1)[C@@H]1O[C@@H]([C@@H](C)C(=O)O)CC[C@@H]1C	25*	-26	-2	0
COCCNC(=O)c1c(N)n(Cc2ccco2)c2nc3ccccc3nc12	2	2	-4	36*
Cc1cc2c(C(F)(F)F)cc(=O)oc2c2c1NCCC2	-4	2	-2	130*[fluorescence artefact?]
CCN(CC)c1ccc(N=Cc2c(O)n(-c3ccc(OC)cc3)c(=O)[nH]c2=O)cc1	-2	2	-1	72*
CCN1C(=O)NC(=O)/C(=C\c2ccc(N3CCOCC3)cc2OC)C1=O	-7	10	-2	12
C1=C(c2c[nH]c3ccccc23)CCNC1	-17	17	12	99*[fluorescence artefact?]
O=c1[nH]c(CN2CC=C(c3ccccc3)CC2)nc2cc(C(F)(F)F)ccc12	-3	2	0	45*
CCCCN1C(=O)/C(=C/c2ccc(N(C)C)cc2)C(=O)N(Cc2ccco2)C1=O	-4	6	-21	53*
CCN(CC)c1ccc(N=Cc2c(O)n(CCC3=CCCCC3)c(=O)[nH]c2=O)cc1	8	-10	9	42*
COc1ccc(-n2c(O)c(C=Nc3c(C)n(C)n(-c4ccccc4)c3=O)c(=O)[nH]c2=O)cc1	0	3	-6	2
CN1C(=O)C(=Cc2ccc(N3CCCCCC3)o2)C(=O)N(C)C1=S	9	-6	-3	124*[fluorescence artefact?]
O=C1CN(C(=O)CN2CCCCC2)C(c2ccccc2)c2cc(Br)ccc2N1 (stereo unspecified)	-1	-1	16*	7
Nc1c(C(=O)NCCN2CCOCC2)c2nc3ccccc3nc2n1Cc1ccco1	-2	1	3	45*
CC(=O)c1c(C)[nH]c(C(=O)N2CCC3(CC2)OCCO3)c1C	3	-5	-1	17
O=C(N/N=C1/CN2CCC1CC2)c1cc2ccccc2cc1O	0	0	11	11
CN=C(SCc1cc2c(cc1Cl)OCO2)c1c(O)n(C)c(=O)n(C)c1=O	-9	6	-8	0
CCc1ccc(C(=O)C23CN4CN(CN(C4)C2)C3)cc1	0	0	4	7
SMILES	LYP inh 2	LYP act	EphB4 antag	HIV Rev-RRE inh	others
CCN(CC)c1ccc(N=Cc2c(O)n(-c3ccc(Cl)cc3)c(=O)[nH]c2=O)cc1	-1	3	2	31
O=c1c2ccccc2nc(-c2ccco2)n1-c1nccs1	3	-4	-6	5
Cc1cc(C=C2C(=O)N(C)C(=S)N(C)C2=O)c(C)n1C1CCCC1	6	-5	2	19
O=c1cc(C(F)(F)F)c2cc3c4c(c2o1)CCCN4CCC3	-2	2	3	132*[fluorescence artefact?]
CCCCn1c(N)c(C(=O)NCCN2CCOCC2)c2nc3ccccc3nc21	-7	7	-1	3
NC(=O)CN1C2CCC1CC(NC(=O)C1CC1)C2 (stereo unspecified)	14	-16	4	10
CCN(CC)c1ccc(/C=C2/C(=O)NC(=O)N(CC3CCCO3)C2=O)cc1 (stereo unspecified)	10	-6	5	89*[fluorescence artefact?]
CN1CCc2nc(N)c(C#N)c(-c3ccccc3)c2C1	18	-15	3	46*
CCC(=O)N1CC(=O)Nc2ccc(F)cc2C1c1ccccc1 (stereo unspecified)	-12	11	2	5
CN1CCc2nc3sc(C#N)c(N)c3c(-c3cccs3)c2C1	0	-1	2	32
COc1ccc2nc(/N=C/c3c(O)n(-c4cccc(Cl)c4)c(=O)[nH]c3=O)sc2c1	-2	5	10	36*
Cc1c(/C=C2/CC3C4CC=C5CC(O)CCC5(C)C4CCC3(C)C2=O)cnn1C (stereo unspecified)	-3	3	0	-2
Cn1nc(-c2ccc(OCC(=O)N3CCN(Cc4ccccc4)CC3)cc2)c2ccccc2c1=O	-6	8	2	5
C=CCn1c(O)c(C=Nc2ccc(N(CC)CC)cc2)c(=O)[nH]c1=O	-25	27	-1	56*
CCOc1cccc(N2C(=O)CC(=O)NC2=O)c1	2	-3	17*[fluorescence artefact?]	15
Cc1ccccc1-n1c(O)c(C=Nc2ccc(N(C)C)cc2)c(=O)[nH]c1=O	7	-9	-5	41*
NC(=O)CSc1nnc([C@@H](N)Cc2c[nH]c3ccccc23)o1	-1	4	-10	-1
CN(C)c1ccc(N=Cc2c(O)n(CCC3=CCCCC3)c(=O)[nH]c2=O)cc1	7	-9	2	10
C=CCn1c(O)c(C=NCCN(C)C)c(=O)[nH]c1=O	4	-5	3	38*
